ChEMBL document CHEMBL3813636, “Toward discovery of mutant EGFR inhibitors; Design, synthesis and in vitro biological evaluation of potent 4-arylamino-6-ureido and thioureido-quinazoline derivatives” (Bioorg Med Chem, 2016)
One block for each compound: values may come before it. Activity calls are given as the source filed them. The rule behind the calls is not given here.

Assays:
[1] = target: T1, Epidermal growth factor receptor (Homo sapiens, UniProt P00533); assay: Inhibition of recombinant human EGFR expressed in baculovirus by fluorescence based assay
[2] = test system: Epidermal growth factor receptor (Homo sapiens), P00533 [UNDEFINED MUTATION]; settings: PC9/GR4, at 10 µM
[3] = test system: Epidermal growth factor receptor (Homo sapiens), P00533 [UNDEFINED MUTATION]; assay: Inhibition of EGFR Del19/T790M double mutant (unknown origin) expressed in mouse BaF/3 cells assessed as cell growth inhibition at 10 uM after 72 hrs by MTS assay; type: cell-based
In short: (§1)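 Ba/F3 cells carrying the listed double-mutant EGFR were exposed to 10 uM compound, and growth was read by MTS assay as percent growth relative to DMSO-treated cells. Experiments were repeated at least three times.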

[4] = Antiproliferative activity against gefitinib-sensitive human PC9 cells assessed as cell viability after 72 hrs by cell titer-glo luminescence assay; type: functional, cell-based; settings: PC-9, 72 h
[5] = target: Receptor tyrosine-protein kinase erbB-2 (Homo sapiens, UniProt P04626); assay: Inhibition of His-tagged human recombinant Her2 (676 to 1255 residues) expressed in baculovirus by fluorescence based assay
Sequence of Receptor tyrosine-protein kinase erbB-2 (P04626 whole entry, the tested form may be a part): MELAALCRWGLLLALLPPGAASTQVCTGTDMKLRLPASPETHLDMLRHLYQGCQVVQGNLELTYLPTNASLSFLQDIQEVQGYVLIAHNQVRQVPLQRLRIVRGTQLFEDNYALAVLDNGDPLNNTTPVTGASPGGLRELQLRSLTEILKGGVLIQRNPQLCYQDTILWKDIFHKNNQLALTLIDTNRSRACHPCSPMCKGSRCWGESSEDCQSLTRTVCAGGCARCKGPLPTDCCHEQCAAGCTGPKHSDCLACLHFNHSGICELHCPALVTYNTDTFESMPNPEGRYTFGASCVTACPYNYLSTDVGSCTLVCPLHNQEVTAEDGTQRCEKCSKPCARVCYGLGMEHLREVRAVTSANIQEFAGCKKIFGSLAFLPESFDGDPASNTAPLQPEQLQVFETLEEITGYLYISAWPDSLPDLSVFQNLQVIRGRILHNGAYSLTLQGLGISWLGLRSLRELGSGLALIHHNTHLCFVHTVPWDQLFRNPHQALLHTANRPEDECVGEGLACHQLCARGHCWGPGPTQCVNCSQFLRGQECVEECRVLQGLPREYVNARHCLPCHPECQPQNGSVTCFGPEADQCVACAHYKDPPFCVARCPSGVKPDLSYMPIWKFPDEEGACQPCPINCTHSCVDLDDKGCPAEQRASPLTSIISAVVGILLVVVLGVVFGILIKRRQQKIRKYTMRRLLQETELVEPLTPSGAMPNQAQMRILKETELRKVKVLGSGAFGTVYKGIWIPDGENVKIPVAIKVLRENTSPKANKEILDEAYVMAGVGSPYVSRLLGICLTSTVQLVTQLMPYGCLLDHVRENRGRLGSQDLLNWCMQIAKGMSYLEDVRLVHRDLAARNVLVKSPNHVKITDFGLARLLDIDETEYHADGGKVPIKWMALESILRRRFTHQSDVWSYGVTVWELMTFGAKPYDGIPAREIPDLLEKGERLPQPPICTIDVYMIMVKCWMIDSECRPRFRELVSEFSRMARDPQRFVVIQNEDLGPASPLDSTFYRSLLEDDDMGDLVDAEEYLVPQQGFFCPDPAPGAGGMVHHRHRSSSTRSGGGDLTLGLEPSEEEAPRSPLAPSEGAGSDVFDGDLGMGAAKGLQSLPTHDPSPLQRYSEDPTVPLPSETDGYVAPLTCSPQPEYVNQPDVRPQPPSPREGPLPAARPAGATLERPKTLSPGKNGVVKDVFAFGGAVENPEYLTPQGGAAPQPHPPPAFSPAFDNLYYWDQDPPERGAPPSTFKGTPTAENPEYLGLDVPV
In short: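 Her2 kinase activity was measured with an outsourced kinase-profiling service. It used a fluorescence-based coupled-enzyme format that exploits the differing sensitivity of phosphorylated and non-phosphorylated peptide substrates to proteolytic cleavage.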

[6] = target: T1, Epidermal growth factor receptor; settings: PC-9, at 10 µM
[7] = test system: Epidermal growth factor receptor (Homo sapiens), P00533 [UNDEFINED MUTATION]; settings: PC9/GR4, at 10 µM; remark: listed apart in the source
[8] = Antiproliferative activity against gefitinib-resistant human PC9/GR4 cells expressing Del19/T790M double mutant assessed as cell viability after 72 hrs by cell titer-glo luminescence assay; type: functional, cell-based; settings: PC9/GR4, 72 h
[9] = Potency index, ratio of gefitinib IC50 to compound IC50 for human PC9/GR4 cells expressing Del19/T790M double mutant; type: functional
[10] = test system: Epidermal growth factor receptor (Homo sapiens), P00533 [L858R,T790M]; assay: Inhibition of EGFR L858R/T790M double mutant (unknown origin) expressed in mouse BaF/3 cells assessed as cell growth inhibition at 10 uM after 72 hrs by MTS assay; type: cell-based; in short: as §1
[11] = target: T1, Epidermal growth factor receptor; settings: PC-9, at 10 µM; remark: listed apart in the source
[12] = Cytotoxicity against human BT474 cells expressing Her2 assessed as reduction in cell viability after 72 hrs by cell titer-glo luminescence assay; type: functional, cell-based; settings: BT-474, 72 h

Compound: Fc1ccc(Nc2ncnc3ccc(NC(=S)NCCCN4CCOCC4)cc23)cc1Cl
IC50 [1]: < 0.495 nM

Compound: S=C(NCCN1CCOCC1)Nc1ccc2ncnc(Nc3ccc(Cl)cc3)c2c1
IC50 [1]: 5.06 nM

Compound: C#Cc1cccc(Nc2ncnc3ccc(NC(C)=O)cc23)c1
IC50 [1]: 2.04 nM

Compound: NC(=O)Nc1ccc2ncnc(Nc3ccc(OCc4cccc(F)c4)c(Cl)c3)c2c1
IC50 [5]: 26.8 nM
IC50 [1]: 2.03 nM

Compound: S=C(NCCN1CCOCC1)Nc1ccc2ncnc(Nc3ccc(Cl)c(Cl)c3)c2c1
IC50 [1]: 9.05 nM

Compound: Fc1cccc(COc2ccc(Nc3ncnc4ccc(NC(=S)NCCCN5CCOCC5)cc34)cc2Cl)c1
IC50 [5]: 12.1 nM
IC50 [1]: 1.5 nM

Compound: C#Cc1cccc(Nc2ncnc3ccc(NC(N)=O)cc23)c1
IC50 [1]: 2.22 nM

Compound: CC(=O)Nc1ccc2ncnc(Nc3ccc(F)c(Cl)c3)c2c1
inhibition [2]: Active
IC50 [4]: 225 nM
inhibition [6]: Active
inhibition [7]: Active
IC50 [8]: 12600 nM
inhibition [11]: Active
IC50 [1]: 0.662 nM

Compound: NC(=O)Nc1ccc2ncnc(Nc3ccc(Br)cc3)c2c1
IC50 [1]: 0.803 nM

Compound: NC(=O)Nc1ccc2ncnc(Nc3ccc(F)c(Cl)c3)c2c1
inhibition [2]: Active
IC50 [4]: 961 nM
inhibition [6]: Active
inhibition [7]: Active
IC50 [8]: 21700 nM
inhibition [11]: Active
IC50 [1]: 0.854 nM

Compound: CS(=O)(=O)CCNCc1ccc(-c2ccc3ncnc(Nc4ccc(OCc5cccc(F)c5)c(Cl)c4)c3c2)o1 [LAPATINIB]
IC50 [12]: 31 nM

Compound: CC(=O)Nc1ccc2ncnc(Nc3ccc(OCc4cccc(F)c4)c(Cl)c3)c2c1
inhibition [2]: Active
growth inhibition (GI) [3]: Active
IC50 [4]: 662 nM
IC50 [5]: 32.3 nM
inhibition [6]: Active
inhibition [7]: Active
IC50 [8]: 8310 nM
growth inhibition (GI) [10]: Active
inhibition [11]: Active
IC50 [12]: 57 nM
IC50 [1]: 3.96 nM

Compound: Fc1cccc(COc2ccc(Nc3ncnc4ccc(NC(=S)NCCN5CCOCC5)cc34)cc2Cl)c1
IC50 [5]: 33.1 nM
IC50 [1]: 2.26 nM

Now from value to compound, other results behind:

inhibition [2]: Active
growth inhibition (GI) [3]: Active
IC50 [5]: 19.2 nM
inhibition [6]: Active
inhibition [7]: Active
growth inhibition (GI) [10]: Active
inhibition [11]: Active
Compound: O=C(NCCN1CCCCC1)Nc1ccc2ncnc(Nc3ccc(OCc4cccc(F)c4)c(Cl)c3)c2c1
IC50 [4]: 1580 nM
IC50 [8]: 2160 nM
Ratio IC50 [9]: 8
IC50 [12]: 760 nM

IC50 [1]: 0.772 nM
Compound: O=C(NCCN1CCCCC1)Nc1ccc2ncnc(Nc3cccc(Br)c3)c2c1

IC50 [1]: 1.06 nM
Compound: O=C(NCCN1CCCCC1)Nc1ccc2ncnc(Nc3ccc(F)c(Cl)c3)c2c1

IC50 [1]: 3.7 nM
Compound: Fc1ccc(Nc2ncnc3ccc(NC(=S)NCCN4CCCCC4)cc23)cc1Cl

IC50 [1]: 1.43 nM
Compound: O=C(NCCN1CCOCC1)Nc1ccc2ncnc(Nc3cccc(Br)c3)c2c1

IC50 [1]: 1.81 nM
Compound: S=C(NCCN1CCOCC1)Nc1ccc2ncnc(Nc3cccc(Br)c3)c2c1

inhibition [2]: Active
growth inhibition (GI) [3]: Active
IC50 [5]: 40.6 nM
inhibition [6]: Active
inhibition [7]: Active
growth inhibition (GI) [10]: Active
inhibition [11]: Active
Compound: Fc1cccc(COc2ccc(Nc3ncnc4ccc(NC(=S)NCCN5CCCCC5)cc34)cc2Cl)c1
IC50 [4]: 2160 nM
IC50 [8]: 5700 nM
Ratio IC50 [9]: 3
IC50 [12]: 340 nM

IC50 [1]: 2.92 nM
Compound: O=C(NCCN1CCOCC1)Nc1ccc2ncnc(Nc3ccc(F)c(Cl)c3)c2c1

IC50 [1]: 2.25 nM
Compound: Fc1ccc(Nc2ncnc3ccc(NC(=S)NCCN4CCOCC4)cc23)cc1Cl
